Measurements published in ChEMBL document CHEMBL1158358, “Synthesis, antimicrobial and cytotoxic activities of some 5-arylidene-4-thioxo-thiazolidine-2-ones” (Eur J Med Chem, 2009).
≈ marks a conversion by molar mass, not a printed value.

Legend:
Type in all cases: functional
Staphylococcus aureus [1] = assay: Antimicrobial activity against multidrug-resistant Staphylococcus aureus H.C. 21036 isolate after 20 hrs by twofold serial dilution technique; settings: H.C. 21036, 20 h
Method in brief: (§1)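 Twofold serial dilution MIC in agar plates against Gram-positive strains and multidrug-resistant clinical isolates. Inoculum applied was 10⁵ CFU/plate. Plates with culture medium plus DMSO served as negative control. MIC was read after incubation at 35 °C for 20 h.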

Enterococcus faecalis [2] = assay: Antimicrobial activity against Enterococcus faecalis UFPEDA 138 after 20 hrs by twofold serial dilution technique; settings: UFPEDA 138, 20 h
Method in brief: (§2)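 MIC was determined by twofold serial dilution. Bacteria were tested in plates at 10⁵ CFU/plate and read after 20 h. C. albicans was tested in tubes at 10³ CFU/tube and read after 48 h. All incubations were at 35 °C. Medium plus DMSO served as the negative control.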

Micrococcus luteus [3] = assay: Antimicrobial activity against Micrococcus luteus UFPEDA 06 after 20 hrs by twofold serial dilution technique; settings: UFPEDA 06, 20 h; method in brief: as §2
NCI-H292 [4] = assay: Cytotoxicity against human NCI-H292 cells at 1.25 ug/mL after 72 hrs by MTT assay; settings: NCI-H292, 72 h, read-out: GI
Method in brief: (§3)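 MTT antiproliferative assay. Cells were diluted to 10⁵ cells/mL in 96-well plates and preincubated for 24 h at 37 °C in humid 5% CO₂. Compounds or vincristine (reference) were then added. Formazan was dissolved and OD read at 540 nm, compared with medium-only control cells. Run in triplicate.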

Staphylococcus aureus [5] = assay: Antimicrobial activity against Staphylococcus aureus UFPEDA 01 at 300 ug/disk after 24 hrs by disk diffusion method; settings: UFPEDA 01, 24 h, read-out: IZ
Method in brief: (§4)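 Preliminary screen by disk diffusion. Paper disks (6 mm) holding 300 µg of compound were placed on agar plates inoculated with a standardized microbial suspension. DMSO-only disks served as negative controls. A mean inhibition zone below 7 mm was scored as no sensitivity. Values are means, n = 3.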

Staphylococcus aureus [6] = assay: Antimicrobial activity against multidrug-resistant Staphylococcus aureus H.C. 21141 isolate after 20 hrs by twofold serial dilution technique; settings: H.C. 21141, 20 h; method in brief: as §1
Enterococcus faecalis [7] = assay: Antimicrobial activity against multidrug-resistant Enterococcus faecalis H.C. 21752 isolate after 20 hrs by twofold serial dilution technique; settings: H.C. 21752, 20 h; method in brief: as §1
Staphylococcus aureus [8] = assay: Antimicrobial activity against multidrug-resistant Staphylococcus aureus H.C. 20794 isolate after 20 hrs by twofold serial dilution technique; settings: H.C. 20794, 20 h; method in brief: as §1
[9] = tested on: Mycolicibacterium smegmatis; assay: Antimicrobial activity against Mycobacterium smegmatis UFPEDA 71 after 20 hrs by twofold serial dilution technique; settings: UFPEDA 71, 20 h; method in brief: as §2
Serratia marcescens = assay: Antimicrobial activity against Serratia marcescens UFPEDA 398 at 300 ug/disk after 24 hrs by disk diffusion method; settings: UFPEDA 398, 24 h, read-out: IZ; method in brief: as §4
Candida albicans [10] = assay: Antimicrobial activity against Candida albicans UFPEDA 1007 after 48 hrs by twofold serial dilution technique; settings: UFPEDA 1007, 48 h; method in brief: as §2
Staphylococcus aureus [11] = assay: Antimicrobial activity against multidrug-resistant Staphylococcus aureus H.C. 20981 isolate after 20 hrs by twofold serial dilution technique; settings: H.C. 20981, 20 h; method in brief: as §1
Candida albicans [12] = assay: Antimicrobial activity against Candida albicans UFPEDA 1007 at 300 ug/disk after 48 hrs by disk diffusion method; settings: UFPEDA 1007, 48 h, read-out: IZ; method in brief: as §4
NCI-H292 [13] = assay: Cytotoxicity against human NCI-H292 cells at 5 ug/mL after 72 hrs by MTT assay; settings: NCI-H292, 72 h, read-out: GI; method in brief: as §3
Staphylococcus aureus [14] = assay: Antimicrobial activity against multidrug-resistant Staphylococcus aureus H.C. 20905 isolate after 20 hrs by twofold serial dilution technique; settings: H.C. 20905, 20 h; method in brief: as §1
Enterococcus faecalis [15] = assay: Antimicrobial activity against multidrug-resistant Enterococcus faecalis H.C. 24708 isolate after 20 hrs by twofold serial dilution technique; settings: H.C. 24708, 20 h; method in brief: as §1
Bacillus subtilis [16] = assay: Antimicrobial activity against Bacillus subtilis UFPEDA 16 after 20 hrs by twofold serial dilution technique; settings: UFPEDA 16, 20 h; method in brief: as §2
Enterococcus faecalis [17] = assay: Antimicrobial activity against Enterococcus faecalis UFPEDA 138 at 300 ug/disk after 24 hrs by disk diffusion method; settings: UFPEDA 138, 24 h, read-out: IZ; method in brief: as §4
Micrococcus luteus [18] = assay: Antimicrobial activity against Micrococcus luteus UFPEDA 06 at 300 ug/disk after 24 hrs by disk diffusion method; settings: UFPEDA 06, 24 h, read-out: IZ; method in brief: as §4
Bacillus subtilis [19] = assay: Antimicrobial activity against Bacillus subtilis UFPEDA 16 at 300 ug/disk after 24 hrs by disk diffusion method; settings: UFPEDA 16, 24 h, read-out: IZ; method in brief: as §4
HEp-2 [20] = assay: Cytotoxicity against human Hep2 cells at 2.5 ug/mL after 72 hrs by MTT assay; settings: HEp-2, 72 h, read-out: GI; method in brief: as §3
[21] = tested on: Mycolicibacterium smegmatis; assay: Antimicrobial activity against Mycobacterium smegmatis UFPEDA 71 at 300 ug/disk after 24 hrs by disk diffusion method; settings: UFPEDA 71, 24 h, read-out: IZ; method in brief: as §4
Staphylococcus [22] = assay: Antimicrobial activity against coagulase-negative Staphylococcus H.A.M. 278 isolate after 20 hrs by twofold serial dilution technique; settings: H.A.M. 278, 20 h; method in brief: as §2
NCI-H292 [23] = assay: Cytotoxicity against human NCI-H292 cells at 2.5 ug/mL after 72 hrs by MTT assay; settings: NCI-H292, 72 h, read-out: GI; method in brief: as §3
HEp-2 [24] = assay: Cytotoxicity against human Hep2 cells at 10 ug/mL after 72 hrs by MTT assay; settings: HEp-2, 72 h, read-out: GI; method in brief: as §3
Staphylococcus [25] = assay: Antimicrobial activity against coagulase-negative Staphylococcus H.A.M. 338 isolate after 20 hrs by twofold serial dilution technique; settings: H.A.M. 338, 20 h; method in brief: as §2
Enterococcus faecalis [26] = assay: Antimicrobial activity against multidrug-resistant Enterococcus faecalis H.C. 21944 isolate after 20 hrs by twofold serial dilution technique; settings: H.C. 21944, 20 h; method in brief: as §1
Escherichia coli = assay: Antimicrobial activity against Escherichia coli UFPEDA 224 at 300 ug/disk after 24 hrs by disk diffusion method; settings: UFPEDA 224, 24 h, read-out: IZ; method in brief: as §4
Enterococcus faecalis [27] = assay: Antimicrobial activity against multidrug-resistant Enterococcus faecalis H.C. 24962 isolate after 20 hrs by twofold serial dilution technique; settings: H.C. 24962, 20 h; method in brief: as §1
Staphylococcus aureus [28] = assay: Antimicrobial activity against multidrug-resistant Staphylococcus aureus H.C. 20489 isolate after 20 hrs by twofold serial dilution technique; settings: H.C. 20489, 20 h; method in brief: as §1
NCI-H292 [29] = assay: Cytotoxicity against human NCI-H292 cells at 10 ug/mL after 72 hrs by MTT assay; settings: NCI-H292, 72 h, read-out: GI; method in brief: as §3
Pseudomonas aeruginosa = assay: Antimicrobial activity against Pseudomonas aeruginosa UFPEDA 39 at 300 ug/disk after 24 hrs by disk diffusion method; settings: UFPEDA 39, 24 h, read-out: IZ; method in brief: as §4
HEp-2 [30] = assay: Cytotoxicity against human Hep2 cells at 1.25 ug/mL after 72 hrs by MTT assay; settings: HEp-2, 72 h, read-out: GI; method in brief: as §3
HEp-2 [31] = assay: Cytotoxicity against human Hep2 cells at 5 ug/mL after 72 hrs by MTT assay; settings: HEp-2, 72 h, read-out: GI; method in brief: as §3
Staphylococcus aureus [32] = assay: Antimicrobial activity against Staphylococcus aureus UFPEDA 01 after 20 hrs by twofold serial dilution technique; settings: UFPEDA 01, 20 h; method in brief: as §1

## O=C1NC(=S)/C(=C/c2cccc(Cl)c2)S1
Staphylococcus aureus [1]
  MIC: 2 µg/mL (≈ 7.82 µM)
Enterococcus faecalis [2]
  MIC: 8 µg/mL (≈ 31.3 µM)
Micrococcus luteus [3]
  MIC: 8 µg/mL (≈ 31.3 µM)
NCI-H292 [4]
  inhibition of growth at 1.25 µg/mL: 3.35%
Staphylococcus aureus [5]
  zone of inhibition at 300 µg/disc: 31 mm
Staphylococcus aureus [6]
  MIC: 8 µg/mL (≈ 31.3 µM)
Enterococcus faecalis [7]
  MIC: 4 µg/mL (≈ 15.6 µM)
Staphylococcus aureus [8]
  MIC: 2 µg/mL (≈ 7.82 µM)
[9]
  MIC: 16 µg/mL (≈ 62.6 µM)
Serratia marcescens
  zone of inhibition at 300 µg/disc: < 7 mm
Candida albicans [10]
  MIC: 32 µg/mL (≈ 125 µM)
Staphylococcus aureus [11]
  MIC: 2 µg/mL (≈ 7.82 µM)
Candida albicans [12]
  zone of inhibition at 300 µg/disc: 13 mm
NCI-H292 [13]
  inhibition of growth at 5 µg/mL: 21.6%
Staphylococcus aureus [14]
  MIC: 2 µg/mL (≈ 7.82 µM)
Enterococcus faecalis [15]
  MIC: 4 µg/mL (≈ 15.6 µM)
Bacillus subtilis [16]
  MIC: 8 µg/mL (≈ 31.3 µM)
Enterococcus faecalis [17]
  zone of inhibition at 300 µg/disc: 22 mm
Micrococcus luteus [18]
  zone of inhibition at 300 µg/disc: 29 mm
Bacillus subtilis [19]
  zone of inhibition at 300 µg/disc: 25 mm
HEp-2 [20]
  inhibition of growth at 2.5 µg/mL: 5.44%
[21]
  zone of inhibition at 300 µg/disc: 24 mm
Staphylococcus [22]
  MIC: 16 µg/mL (≈ 62.6 µM)
NCI-H292 [23]
  inhibition of growth at 2.5 µg/mL: 11.2%
HEp-2 [24]
  inhibition of growth at 10 µg/mL: 18.8%
Staphylococcus [25]
  MIC: 2 µg/mL (≈ 7.82 µM)
Enterococcus faecalis [26]
  MIC: 4 µg/mL (≈ 15.6 µM)
Escherichia coli
  zone of inhibition at 300 µg/disc: < 7 mm
Enterococcus faecalis [27]
  MIC: 4 µg/mL (≈ 15.6 µM)
Staphylococcus aureus [28]
  MIC: 2 µg/mL (≈ 7.82 µM)
NCI-H292 [29]
  inhibition of growth at 10 µg/mL: 30.9%
Pseudomonas aeruginosa
  zone of inhibition at 300 µg/disc: < 7 mm
HEp-2 [30]
  inhibition of growth at 1.25 µg/mL: -0.36%
HEp-2 [31]
  inhibition of growth at 5 µg/mL: 17.6%
Staphylococcus aureus [32]
  MIC: 2 µg/mL (≈ 7.82 µM)

## O=C1NC(=S)/C(=C/c2ccc(Br)cc2)S1
Staphylococcus aureus [1]
  MIC: 4 µg/mL (≈ 13.3 µM)
Enterococcus faecalis [2]
  MIC: 16 µg/mL (≈ 53.3 µM)
Micrococcus luteus [3]
  MIC: 8 µg/mL (≈ 26.6 µM)
NCI-H292 [4]
  inhibition of growth at 1.25 µg/mL: 1.1%
Staphylococcus aureus [5]
  zone of inhibition at 300 µg/disc: 23 mm
Staphylococcus aureus [6]
  MIC: 4 µg/mL (≈ 13.3 µM)
Enterococcus faecalis [7]
  MIC: 8 µg/mL (≈ 26.6 µM)
Staphylococcus aureus [8]
  MIC: 2 µg/mL (≈ 6.66 µM)
[9]
  MIC: 4 µg/mL (≈ 13.3 µM)
Serratia marcescens
  zone of inhibition at 300 µg/disc: < 7 mm
Candida albicans [10]
  MIC: 32 µg/mL (≈ 107 µM)
Staphylococcus aureus [11]
  MIC: 4 µg/mL (≈ 13.3 µM)
Candida albicans [12]
  zone of inhibition at 300 µg/disc: 15 mm
NCI-H292 [13]
  inhibition of growth at 5 µg/mL: 16.6%
Staphylococcus aureus [14]
  MIC: 4 µg/mL (≈ 13.3 µM)
Enterococcus faecalis [15]
  MIC: 8 µg/mL (≈ 26.6 µM)
Bacillus subtilis [16]
  MIC: 2 µg/mL (≈ 6.66 µM)
Enterococcus faecalis [17]
  zone of inhibition at 300 µg/disc: 17 mm
Micrococcus luteus [18]
  zone of inhibition at 300 µg/disc: 21 mm
Bacillus subtilis [19]
  zone of inhibition at 300 µg/disc: 18 mm
HEp-2 [20]
  inhibition of growth at 2.5 µg/mL: -0.36%
[21]
  zone of inhibition at 300 µg/disc: 17 mm
Staphylococcus [22]
  MIC: 4 µg/mL (≈ 13.3 µM)
NCI-H292 [23]
  inhibition of growth at 2.5 µg/mL: 1.19%
HEp-2 [24]
  inhibition of growth at 10 µg/mL: 18.2%
Staphylococcus [25]
  MIC: 4 µg/mL (≈ 13.3 µM)
Enterococcus faecalis [26]
  MIC: 8 µg/mL (≈ 26.6 µM)
Escherichia coli
  zone of inhibition at 300 µg/disc: < 7 mm
Enterococcus faecalis [27]
  MIC: 8 µg/mL (≈ 26.6 µM)
Staphylococcus aureus [28]
  MIC: 4 µg/mL (≈ 13.3 µM)
NCI-H292 [29]
  inhibition of growth at 10 µg/mL: 36.5%
Pseudomonas aeruginosa
  zone of inhibition at 300 µg/disc: < 7 mm
HEp-2 [30]
  inhibition of growth at 1.25 µg/mL: -3.16%
HEp-2 [31]
  inhibition of growth at 5 µg/mL: 15.4%
Staphylococcus aureus [32]
  MIC: 4 µg/mL (≈ 13.3 µM)
